# In ChEMBL document CHEMBL4033797, “Discovery of [ cis-3-({(5 R)-5-[(7-Fluoro-1,1-dimethyl-2,3-dihydro-1 H-inden-5-yl)carbamoyl]-2-methoxy-7,8-dihydro-1,6-naphthyridin-6(5 H)-yl}carbonyl)cyclobutyl]acetic Acid (TAK-828F) as a Potent, Selective, and Orally Available Novel Retinoic Acid Receptor-Related Orphan Receptor γt Inverse …” (J Med Chem, 2018):
# The source made the active and inactive calls. The calls are words filed in the database; no cut-off is given here.
# What was measured:
# [1] = Lipophilicity, log D of the compound at pH 7.4; assay type: physicochemical; settings: buffer
# Mus musculus [2] = experiment: In vivo inverse agonist activity at RORgammat in po dosed C57BL/6 mouse assessed as inhibition of IL-23-induced IL-17A cytokine expression; assay type: functional
# [3] = AUC (0 to 8 hrs) in mouse at 1 mg/kg, po administered via cassette dosing; assay type: ADME, organism-based; set-up: time < 8 hr, dose 1 mg/kg, route oral; settings: in vivo
# How it was run: (§1)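 Mice received a single oral 1 mg/kg dose in cassette format. Plasma was sampled over 8 h for Cmax, Tmax, AUC0–8h, MRT and oral bioavailability (F). Values are means of three determinations.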
# [4] = Oral bioavailability in mouse at 1 mg/kg administered via cassette dosing; assay type: ADME, organism-based; settings: in vivo; how it was run: as §1
# [5] = molecular target: T1, Nuclear receptor ROR-beta (Homo sapiens, UniProt Q92753); experiment: Inverse agonist activity at human RORbeta expressed in human Jurkat cells assessed as inhibition of transcriptional activity after 10 mins by human IL-17 ROR response element driven-bright-glo luciferase reporter gene assay; assay type: cell-based
# T1 sequence (Q92753 whole entry): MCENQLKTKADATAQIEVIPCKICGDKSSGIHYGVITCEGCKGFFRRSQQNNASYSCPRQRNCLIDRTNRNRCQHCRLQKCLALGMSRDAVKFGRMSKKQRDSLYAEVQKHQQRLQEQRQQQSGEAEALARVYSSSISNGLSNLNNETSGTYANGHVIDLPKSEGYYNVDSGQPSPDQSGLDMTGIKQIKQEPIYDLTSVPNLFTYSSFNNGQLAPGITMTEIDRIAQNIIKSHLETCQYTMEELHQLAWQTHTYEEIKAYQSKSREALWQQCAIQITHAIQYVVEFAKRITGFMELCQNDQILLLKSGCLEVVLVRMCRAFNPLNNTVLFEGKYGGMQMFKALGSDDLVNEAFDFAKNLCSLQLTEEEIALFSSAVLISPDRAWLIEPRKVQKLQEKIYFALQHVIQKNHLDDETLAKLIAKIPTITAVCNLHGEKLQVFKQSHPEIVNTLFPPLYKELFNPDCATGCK
# How it was run: (§2)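 Cell-based reporter assay in human Jurkat cells carrying human RORα or RORβ. Inhibition of transcriptional activity was read as luciferase activity and reported as IC50.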
# [6] = Cmax in mouse at 1 mg/kg, po administered via cassette dosing; assay type: ADME, organism-based; set-up: dose 1 mg/kg, route oral; settings: in vivo; how it was run: as §1
# [7] = Tmax in mouse at 1 mg/kg, po administered via cassette dosing; assay type: ADME, organism-based; settings: in vivo; how it was run: as §1
# [8] = MRT in mouse at 1 mg/kg, po administered via cassette dosing; assay type: ADME, organism-based; settings: in vivo; how it was run: as §1
# [9] = molecular target: T2, Nuclear receptor ROR-alpha (Homo sapiens, UniProt P35398); experiment: Inverse agonist activity at human RORalpha expressed in human Jurkat cells assessed as inhibition of transcriptional activity after 10 mins by human IL-17 ROR response element driven-bright-glo luciferase reporter gene assay; assay type: cell-based; how it was run: as §2
# T2 sequence (P35398 whole entry): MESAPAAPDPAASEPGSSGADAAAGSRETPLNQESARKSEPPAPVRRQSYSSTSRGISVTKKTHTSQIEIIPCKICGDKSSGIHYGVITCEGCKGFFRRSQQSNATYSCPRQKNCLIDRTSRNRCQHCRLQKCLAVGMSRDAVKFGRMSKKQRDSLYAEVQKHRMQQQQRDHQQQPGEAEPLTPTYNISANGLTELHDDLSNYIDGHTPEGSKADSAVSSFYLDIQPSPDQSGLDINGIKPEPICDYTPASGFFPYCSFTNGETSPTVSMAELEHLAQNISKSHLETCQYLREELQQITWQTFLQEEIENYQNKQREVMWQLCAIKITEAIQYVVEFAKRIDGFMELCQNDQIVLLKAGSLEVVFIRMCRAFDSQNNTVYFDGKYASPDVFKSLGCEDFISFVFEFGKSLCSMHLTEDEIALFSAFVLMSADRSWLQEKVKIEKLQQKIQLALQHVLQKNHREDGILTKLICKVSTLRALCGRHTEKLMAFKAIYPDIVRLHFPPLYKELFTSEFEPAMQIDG
# Mus musculus [10] = experiment: In vivo inverse agonist activity at RORgammat in po dosed C57BL/6 mouse assessed as inhibition of IL-23-induced IL-17A expression administered as bid; assay type: functional, organism-based
# How it was run: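 Mice were dosed orally twice daily at 0.3, 1 and 3 mg/kg. IL-17A expression induced by IL-23 was then measured, and an effective dose was derived from the dose–response.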
# Mus musculus [11] = experiment: (§3) Anti-inflammatory activity against MOG (35 to 55 residues)-induced EAE C57BL/6 mouse model assessed as inhibition of development of clinical symptoms at 1 mg/kg, administered bid via oral gavage measured after 28 days post Mycobacterium tuberculosis H37Ra/ MOG (35 to 55 residues)/pertussis toxin immunization; assay type: functional; settings: C57BL/6, po, 672 h
# How it was run: (§4)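 Mice immunized with MOG peptide received oral drug in 0.5% methylcellulose vehicle bid for 28 days. EAE clinical score was recorded from day 0 to day 28, along with cumulative clinical score. Groups were 12 MOG-immunized mice per group plus 4 healthy controls, reported as mean ± S.E. Comparison was against vehicle-treated immunized controls by one-tailed Shirley-Williams test (p<0.025).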
# Mus musculus [12] = experiment: as §3, with “3” for “1”; assay type: functional; settings: C57BL/6, po, 672 h; how it was run: as §4
# Mus musculus [13] = experiment: Anti-inflammatory activity in activated T cell transfer po dosed mouse colitis model; assay type: functional, organism-based
# Mus musculus [14] = experiment: Anti-inflammatory activity against IL-23 induced po dosed mouse psoriasis model; assay type: functional, organism-based
SMILES,logD [1],AUC(0-t) at 8 h [3] [ng·h/mL],bioavailability [4] [%],further results
COc1ccc2c(c1)CCN(C(=O)CCCC(=O)O)[C@H]2C(=O)Nc1cc(F)c([Si](C)(C)C)c(F)c1,3.96,,,"inhibition (Mus musculus [2]): Dose-dependent effect; ED80 (Mus musculus [2]; C57BL/6, po): 7.6 mg/kg"
COc1ccc2c(c1)CCN(C(=O)CCCC(=O)O)[C@H]2C(=O)Nc1cc(F)c2c(c1)CCC2(C)C,3.37,3440,91,inhibition (Mus musculus [2]): Dose-dependent effect
COc1ccc2c(n1)CCN(C(=O)N1CC(CC(=O)O)C1)[C@H]2C(=O)Nc1cc(F)c2c(c1)CCC2(C)C,3.42,,,
COc1ccc2c(n1)CCN(C(=O)[C@H]1C[C@H](C(=O)O)C1)[C@H]2C(=O)Nc1cc(F)c2c(c1)CCC2(C)C,3.46,,,
COc1ccc2c(n1)CCN(C(=O)C[C@H]1C[C@H](C(=O)O)C1)[C@H]2C(=O)Nc1cc(F)c2c(c1)CCC2(C)C,3.49,,,
COc1ccc2c(n1)CCN(C(=O)C1CN(CC(=O)O)C1)[C@H]2C(=O)Nc1cc(F)c2c(c1)CCC2(C)C,3.39,,,
COc1ccc2c(n1)CCN(C(=O)C[C@H]1C[C@@H](C(=O)O)C1)[C@H]2C(=O)Nc1cc(F)c2c(c1)CCC2(C)C,3.51,,,
COc1ccc2c(n1)CCN(C(=O)[C@H]1C[C@H](CC(=O)O)C1)[C@H]2C(=O)Nc1cc(F)c2c(c1)CCC2(C)C,3.54,,,
COCC(C)(C)c1c(F)cc(NC(=O)[C@H]2c3ccc(OC)cc3CCN2C(=O)CCCC(=O)O)cc1F,3.16,389,78,
COc1ccc2c(n1)CCN(C(=O)CCCC(=O)O)[C@H]2C(=O)Nc1cc(F)c([Si](C)(C)C)c(F)c1,4.04,2880,51,
COc1ccc2c(n1)CCN(C(=O)[C@H]1C[C@@H](CC(=O)O)C1)[C@H]2C(=O)Nc1cc(F)c2c(c1)CCC2(C)C,3.53,10100,,IC50 [5]: ≥ 30 µM; Cmax [6]: 1560 ng/mL; Tmax [7]: 2.3 h; MRT [8]: 4.1 h; IC50 [9]: ≥ 30 µM; inhibition (Mus musculus [10]): Dose-dependent effect; inhibition in vivo at 1 mg/kg (Mus musculus [11]): 50%; inhibition in vivo at 3 mg/kg (Mus musculus [12]): 44%; Activity (Mus musculus [13]): Active; Activity (Mus musculus [14]): Active
COc1ccc2c(n1)CCN(C(=O)CCCC(=O)O)[C@H]2C(=O)Nc1cc(F)c2c(c1)CCC2(C)C,3.39,2620,58,inhibition (Mus musculus [2]): Dose-dependent effect
COc1ccc2c(c1)CCN(C(=O)CCCC(=O)O)[C@H]2C(=O)Nc1cc(F)c(C(C)(C)C)c(F)c1,3.77,2840,62,
COc1ccc2c(n1)CCN(C(=O)[C@H]1C[C@@H](C(=O)O)C1)[C@H]2C(=O)Nc1cc(F)c2c(c1)CCC2(C)C,3.39,,,
